Screening results deposited in PubChem by Broad Institute.
CSC inhib: blocks cancer stem cells | cancer stem cell-like cells viability, luminescence | inhibition, % at 7.5 µM | hit rate 1.1% among 300,000 | AID 2717; in the data active means inhibition above about 75%; inconclusive means no clear call, values can overlap the other calls; tested in HMLE shEcad cells
FN deposition inh: fibronectin deposition inhibition; AH1F fibroblasts, Alexa488-fibronectin deposition fluorescence, overnight; inhibition, % at 12.6 µM; hit rate 0.086% among 350,000; AID 743247;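 active means mean inhibition across replicates of 30% or more, regardless of how many single replicates reach that level; inconclusive means mean under 30% yet at least half of replicates reach 30%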;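 further: positive control wells lacked labelled fibronectin entirely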
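Material: AH1F fibroblast monolayer depositing Alexa488-labelled fibronectin into matrix / Amount: 10000 AH1F cells per well / Signal: fluorescence 485/525 nm / Medium: DMEM, 2% serum / Compound: single dose, pinned / Incubation: 1 h cell adhesion before compound, then overnight fibronectin incubation / Reagent: Alexa488-FN, 24 nM final / Read-out: inhibition of fibronectin deposition signal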
PglD inh: blocks C. jejuni PglD acetyltransferase activity; purified PglD enzyme, DTNB colorimetric CoA detection; inhibition, % at 12.5 µM; hit rate 0.098% among 360,000; in the data active means inhibition above about 16%, passing the limit was not always enough; inconclusive means no clear call, values can overlap the other calls
Rtt109 Vps75: blocks Candida albicans Rtt109/Vps75 acetyltransferase activity. Q5AAJ8. purified Rtt109/Vps75, ThioGlo CoA-SH fluorescence, 4 h. inhibition, % at 34.9 µM. hit rate 0.16% among 330,000;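 active means inhibition of at least 50% in every replicate; inconclusive means best replicate reaches 50% inhibition but some replicates fall short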
Target sequence (Q5AAJ8 whole entry, looked up): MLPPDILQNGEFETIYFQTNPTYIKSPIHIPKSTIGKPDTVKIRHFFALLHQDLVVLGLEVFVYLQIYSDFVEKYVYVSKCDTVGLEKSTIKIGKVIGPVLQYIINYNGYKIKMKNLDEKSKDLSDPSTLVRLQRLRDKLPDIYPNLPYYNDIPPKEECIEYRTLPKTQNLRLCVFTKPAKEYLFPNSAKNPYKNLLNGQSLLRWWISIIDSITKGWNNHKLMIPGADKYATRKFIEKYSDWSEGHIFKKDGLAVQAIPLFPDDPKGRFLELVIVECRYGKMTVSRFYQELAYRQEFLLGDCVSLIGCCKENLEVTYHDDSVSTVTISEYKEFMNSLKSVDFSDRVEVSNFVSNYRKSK
SKKanGAS inh: blocks kanamycin growth of S. pyogenes SKKanGAS strain. BacTiter-Glo, 6 h. inhibition, % at 7.5 µM. hit rate 1.3% among 300,000;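 active means mean replicate score, as percent of positive control median, at least 50; inconclusive means mean below 50 but one replicate at or above 50; inactive means mean and every replicate below 50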;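 further: strain carries kanamycin resistance gene driven by streptokinase promoter and grows in 40 µg/ml kanamycin; loss of luminescence reflects streptokinase promoter inhibition or plain growth inhibition; 0% = median of DMSO wells and 100% = positive control at its reference dose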
PfHsp90 yeast 2: inhibits growth of yeast expressing Plasmodium falciparum Hsp90; hit rate 0.32% among 310,000; inhibition, % at 9.4 µM; AID 504621; S. cerevisiae expressing PfHsp90, BacTiter-Glo ATP, 48 h; yeast lacking PDR1 and PDR3 efflux regulators;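 active means every replicate shows inhibition above about 80%, whatever the replicate mean, limit read from the data; inconclusive means mean inhibition reaches the set limit but some replicate falls short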;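 further: 0% = DMSO neutral controls and 100% = 20 µM radicicol positive controls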
Starred values were filed as active, the others as inactive; ? = inconclusive; · = not tested or not shown. Most compounds without a hit are left out; they make up all but 1.7% or so of the library.

SMILES	CSC inhib	FN deposition inh	PglD inh	Rtt109 Vps75	SKKanGAS inh	PfHsp90 yeast 2
O=C(O)c1cccc(-c2ccc(/C=N/Nc3ccc([N+](=O)[O-])cc3)o2)c1	-2	3	-8	7	8	-16
COc1ccc(C(=O)Nc2nnc(-c3ccccc3)o2)cc1OC	18	·	7	-1	50*	-16
C/C(NC(=O)c1cccc(F)c1)=C1/C(=O)C[C@@H]2[C@H]1C2(C)C	92*	·	·	-5	5	-4
O=C(C[C@H]1C[C@H]2c3cc(NS(=O)(=O)c4ccc(F)cc4)ccc3O[C@H]2[C@H](CO)O1)N1CCCCC1	·	·	-2	·	·	·
CCS(=O)(=O)N1[C@H](C#N)[C@@H](c2ccc(C3=CCCCC3)cc2)[C@H]1CO	·	6	·	·	·	·
O=C(C[C@@H]1C[C@H]2c3cc(NC(=O)CC4CC4)ccc3O[C@H]2[C@H](CO)O1)NCc1ccc(Cl)cc1	·	-25	2	·	·	·
COCC(=O)Nc1ccc2c(c1)C(=O)N(C)[C@H]1CC[C@@H](CC(=O)NCC(F)(F)F)O[C@H]1CO2	·	-17	1	·	·	·
O=C(O)c1ccc(C2NCC(c3ccccc3Cl)c3c2[nH]c2ccccc32)cc1 (stereo not drawn)	-3	-3	·	12	-2	·
O=C(COc1ccccc1)Nc1nnc(-c2ccc3c(c2)CCCC3)o1	5	-8	0	7	89*	-10
CCCCCC[N+](C)(C)CC/C=C1/c2ccccc2Sc2ccc(Cl)cc21	6	12	·	73*	33	-10
O=C1CCSc2ccc(Cl)cc2N1Cc1ccc(Cl)cc1	4	·	-2	-25	53*	-12
O=C(NNC(=S)NC(=O)c1ccc(Br)cc1)c1ccc([N+](=O)[O-])cc1	8	-2	1	1	100*	-16
O=C(N/N=C/c1cc([N+](=O)[O-])ccc1O)c1cccc(NC(=O)c2cccc(Cl)c2)c1	14	3	-1	12	77*	-4
O=C(O)c1ccc(N/N=C/c2ccc(-c3cc(Cl)ccc3Cl)o2)cc1	15	3	-9	1	76*	-39
O=C(O)c1cccc(NS(=O)(=O)c2ccc(C3CCCCC3)cc2)c1	-18	·	12	8	9	-12
O=c1c(-c2ccc(O)cc2)coc2cc(O)cc(O)c12	-6	·	1	-3	0	11
COc1ccc(CN(C)S(=O)(=O)c2nnc(NC(=O)c3ccccc3)s2)cc1OC	21	9	2	-20	26	3
CSS(=O)(=O)c1cccc2cccnc12	-20	3	10	132*	-9	10
COc1ccc(NC(=O)N(C)C[C@H]2OCCCC[C@H](C)Oc3ccc(NS(=O)(=O)c4ccccc4)cc3C(=O)N([C@@H](C)CO)C[C@@H]2C)cc1	·	3	4	·	·	·
Cc1ccc(CN(c2ccc(C(=O)N3CCCC3)cc2)S(C)(=O)=O)cc1	3	·	2	2	67*	-6
CCCCCCc1cc2cc(-c3nnc(-c4ccccc4OC)o3)c(=O)oc2cc1O	?	-15	0	-6	9	10
CCOc1ccc(CSCCNC(=S)Nc2ccc(OC)cc2)cc1	5	-21	·	6	1	8
CN(C)CCNC=C(C(=O)Nc1ccc(Cl)cc1Cl)C(=O)Nc1ccc(Cl)cc1Cl	78*	·	3	1	56*	·
Cc1nc(Sc2ccc(Br)cc2)c(C#N)c(C)c1[N+](=O)[O-]	83*	3	8	-2	-20	-2
O=C(Nc1ccc(OC(F)F)c(Cl)c1)Nc1ccc2c(c1)OCO2	98*	-17	·	4	-4	·
SMILES	CSC inhib	FN deposition inh	PglD inh	Rtt109 Vps75	SKKanGAS inh	PfHsp90 yeast 2
COc1cc(/C=N/NC(=O)/C(=C/c2ccccc2)CCO)ccc1O	1	-7	7	-5	0	-45
CC(C)[C@H]1C(=O)N[C@H](c2ccccc2)CC=CC[C@@H](C)Oc2ccccc2C(=O)N1C (mixture of isomers)	·	-4	·	·	·	·
Cc1cccc(CS(=O)(=O)Cc2ccc(C(=O)NC(C)c3ccccc3)o2)c1 (stereo not drawn)	-8	6	-4	0	-6	-3
O=C(NCC[C@H]1CC[C@H](NC(=O)C2CCCC2)[C@@H](CO)O1)c1cnccn1	·	11	4	·	·	·
O=c1c2[nH]c3ccccc3c2ncn1CCC1=CCCCC1	11	-1	-4	5	-3	1
C[C@H]1CN([C@@H](C)CO)C(=O)c2c(c3ccccc3n2C)-c2ccccc2CO[C@@H]1CN(C)C(=O)Nc1cccc(C(F)(F)F)c1	·	-12	·	·	·	·
COC(=O)c1ccc(N2C(=O)CC(N3CCC(O)(c4ccc(Br)cc4)CC3)C2=O)cc1 (stereo not drawn)	-10	-8	·	7	5	100*
CC(C)NC(=O)Nc1ccc2c(c1)C(=O)N([C@@H](C)CO)C[C@@H](C)[C@@H](CN(C)C(=O)Nc1ccc(F)cc1)O2	·	6	·	·	·	·
COc1c(OC(C)=O)ccc(/C=C/c2ccc3cccc(OC)c3n2)c1[N+](=O)[O-]	·	5	·	-3	6	-7
COc1ccc2sc(-c3ccc(N(C)C)cc3)c(C#CCCO)c2c1	122*	-15	5	-50	·	-3
CCOC(=O)c1ccc(NC(=O)c2nc[nH]c2C(=O)N[C@H](C)c2ccccc2)cc1	46	0	6	1	78*	-23
O=C(COCC(=O)Nc1cccc(C(F)(F)F)c1)Nc1cccc(C(F)(F)F)c1	77*	·	-6	-4	-4	-14
O=C(C1CC1)N1[C@H](CO)[C@H]2c3ccccc3N(S(=O)(=O)c3ccccc3)C[C@H]21	·	-5	-8	·	·	·
COc1ccc(N2CCN(C(=O)Cc3csc(NC(=O)Nc4ccccc4OC)n3)CC2)cc1	·	4	-2	22	66*	·
Cc1ccc(S(=O)(=O)/N=C2/C=C(Sc3ncn[nH]3)C(=O)c3ccccc32)cc1	107*	·	17	·	·	-4
CC1=NNC(=O)/C1=C\c1cn(-c2ccccc2)nc1-c1ccc(F)cc1	·	·	3	9	-8	·
Cc1ccc(NC(=S)N(Cc2ccc(Br)cc2)Cc2ccc(C(=O)O)cc2)cc1C	4	-6	·	24	53*	-14
CCCCC(CC)CN1C(=O)/C(=C/c2ccncc2)SC1=S (stereo not drawn)	107*	·	-3	-4	87*	·
CC1(C)N=C(N)N=C(N)N1c1ccc(OCCCOc2ccccc2)c(Cl)c1	85*	6	2	-9	111*	-4
CC[C@H]1OC(=O)[C@H](C)[C@@H](O[C@H]2C[C@@](C)(OC)[C@@H](O)[C@H](C)O2)[C@H](C)[C@@H](O[C@@H]2O[C@H](C)C[C@H](N(C)C)[C@H]2O)[C@](C)(OC)C[C@@H](C)C(=O)[C@H](C)[C@@H](O)[C@]1(C)O	-19	2	7	-2	104*	-12
Cc1ccc(NS(=O)(=O)c2cc([N+](=O)[O-])ccc2NNC(=S)Nc2cc(C)ccc2C)c(C)c1	80*	-17	7	12	41	3
c1ccc(Nc2nc(-c3ccccn3)cs2)cc1	7	1	-1	6	100*	-8
COc1cc(C(=O)NCc2ccco2)cc(OC)c1OC	-7	-8	·	-18	-1	-8
